NS3 helicase inh: inhibitors of Hepatitis C virus NS3 helicase | NS3 helicase DNA unwinding, Cy5 molecular beacon fluorescence | inhibition, % at 10.9 µM | 290,000 tested, 0.56% active;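 active = inhibition above the mean of all tested compounds plus 3 SD, set per campaign, cut at about 35% in these data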;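 note: 0% = DMSO wells and 100% = thioflavine S control wells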
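System: Hepatitis C virus NS3 helicase domain fragment enzyme | Reagent: Annealed dual-labelled DNA beacon duplex, ATP-started | Compound dosing: 10.9 µM single point, 0.8% DMSO | Incubation: 1 h reaction at 25 °C, ATP-initiated | Technique: Cy5 fluorescence | Evaluation: Percent inhibition from t60/t0 fluorescence ratio | Benchmarks: Low DMSO, high thioflavine S at 110 µM | Replication: Singlicate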
HSP90 inh: blocks HSP90-mediated luciferase refolding in reticulocyte lysate | Rabbit reticulocyte lysate, luciferase refolding luminescence, 3 h | inhibition, % at 5.6 µM | 290,000 tested, 0.91% active;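 active = inhibition above the screen-wide mean plus 3 SD, computed separately per campaign, cut at about 16% in these data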;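 note: 0% = DMSO wells and 100% = 60 µM geldanamycin wells; inhibitors lower the luminescence because luciferase stays unfolded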
FID counter: displaces DNA intercalator in HCV helicase counter-screen. DNA fluorescent intercalator displacement, fluorescence. inhibition, % at 7.9 µM. 290,000 tested, 0.17% active; in the data active = inhibition above about 37%;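 note: 0% = vehicle and 100% = reference compound; higher means more ethidium bromide displaced from hairpin DNA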
HSF-1 act: increases HSF-1 driven luciferase reporter signal. activation, % at 9 µM. NIH3T3-HGL HSF-1 luciferase reporter, MG132, 8 h; 100% = twice DMSO control signal. 300,000 tested, 1.7% active;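 active = mean replicate activation of at least 50% with a set share of replicates each reaching 50%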;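 note: 0% = median of the neutral control wells and 100% = twice that signal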
HCV core dimer: blocks dimerization of HCV core protein. inhibition, % at 5 µM. 300,000 tested, 0.33% active. TR-FRET GST/Flag-core106 dimerization, 1536-well;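 active = inhibition above the mean of all tested compounds plus 3 SD, set per screening campaign, cut at about 45% in these data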
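Test system: GST/Flag-tagged HCV core106 proteins; Medium: KF-containing HEPES buffer, pH 7.45, DTT, CHAPS, BSA; Times: compound-protein-antibody incubation 4 h at 22.5 °C; Detection: TR-FRET 671 and 617 nm emission; Benchmarks: wells lacking GST-core106 and wells with excess unlabelled core106.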
HSF1 inh: HSF1 inhibition. NIH3T3-HGL HSE-luciferase, MG132-induced, luminescence 8 h; hits give low values. activity change, negative = inhibition, % at 7.5 µM (by protocol). 300,000 tested, 0.77% active. AID 2098;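 active = more than half of replicate wells show activity change below -50%, luminescence cut by over half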;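 note: luciferase reports HSF-1 transcriptional activity via heat shock element; 0% = median of DMSO wells and -100% = zero luminescence signal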
HSP90 confirm: confirmation of HSP90 inhibitors; AID 1846; 2,300 tested, 64% active; shares compounds with HSP90 inh; inhibition, % at 5.9 µM; rabbit reticulocyte lysate, luciferase refolding luminescence, 3 h; in the data active = inhibition above about 18%;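 note: 0% = vehicle wells and 100% = reference inhibitor wells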
FLuc counter: firefly luciferase inhibition, HSP90 counter-screen | AID 1847 | 2,300 tested, 48% active | inhibition, % at 5.9 µM | purified native firefly luciferase, luminescence | shares compounds with HSP90 inh;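 active = inhibition above the mean inhibition of all tested sample wells plus 3 SD, cut at about 10% in these data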;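 note: 0% = DMSO with luciferase and 100% = wells lacking luciferase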
Target sequence (P08659 whole entry, looked up): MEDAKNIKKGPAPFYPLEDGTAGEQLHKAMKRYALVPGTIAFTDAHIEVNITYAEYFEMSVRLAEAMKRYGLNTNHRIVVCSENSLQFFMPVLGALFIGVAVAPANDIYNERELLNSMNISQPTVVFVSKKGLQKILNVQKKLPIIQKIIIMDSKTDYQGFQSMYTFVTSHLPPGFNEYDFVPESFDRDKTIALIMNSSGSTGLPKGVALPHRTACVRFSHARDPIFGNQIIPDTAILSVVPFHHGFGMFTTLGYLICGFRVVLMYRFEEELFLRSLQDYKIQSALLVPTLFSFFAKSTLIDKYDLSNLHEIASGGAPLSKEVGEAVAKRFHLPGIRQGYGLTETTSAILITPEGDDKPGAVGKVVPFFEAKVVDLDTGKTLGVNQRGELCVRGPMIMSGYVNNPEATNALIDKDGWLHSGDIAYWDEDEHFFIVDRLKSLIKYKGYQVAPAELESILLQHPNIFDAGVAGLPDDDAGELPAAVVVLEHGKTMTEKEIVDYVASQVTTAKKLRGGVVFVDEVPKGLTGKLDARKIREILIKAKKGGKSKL
Active calls of the source: *; · = no result shown. The list is not random: actives were taken first. Their share in the collection is about 3.9%.

SMILES | NS3 helicase inh | HSP90 inh | FID counter | HSF-1 act | HCV core dimer | HSF1 inh | HSP90 confirm | FLuc counter
COc1cccc(C(=O)Nc2nc3ccccc3[nH]2)c1 | 6 | 27* | -5 | -4 | -1 | -9 | 67* | 56*
N#Cc1cnn(-c2ccccc2)c1N | 2 | -1 | -4 | 4 | -6 | 2 | · | ·
O=C(NC1CCCCC1)NC1(C(=O)NCCCN2CCOCC2)CCCCC1 | -2 | 27* | 6 | 11 | 1 | 3 | -1 | -3
CCC(=O)c1ccc(OCC(=O)Nc2ccc(N3CCOCC3)cc2N2CCOCC2)cc1 | -3 | 28* | -33 | -6 | 3 | -13 | -5 | -10
CSc1ccccc1NC(=O)CN(C)C(=O)Cc1c(F)cccc1Cl | -5 | -4 | -17 | 12 | -10 | -2 | · | ·
CCOC(=O)c1cccc(NC(=O)c2cnc3ccccc3n2)c1 | -4 | 4 | -8 | -1 | 8 | 7 | · | ·
CC(C)(O)C1Cc2cc(/C=C/C(=O)O)c(O)cc2O1 (stereo unspecified) | 5 | 28* | -2 | -10 | · | -1 | 6 | -8
O=C(O)CONC(=O)c1cc(OCC(F)(F)F)ccc1OCC(F)(F)F | -3 | -3 | 6 | -10 | -1 | 2 | · | ·
C=C1/C(=C\C=C2/CCC[C@]3(C)[C@@H]([C@H](C)CCCC(C)(C)O)CC[C@@H]23)C[C@@H](O)C[C@@H]1O | -15 | 26* | -41 | -21 | -9 | -8 | · | ·
O=C1/C(=C\c2ccc(C(F)(F)F)cc2)CSc2sccc21 | -17 | 2 | -11 | 24 | 0 | 4 | · | ·
CCO[C@H]1OC(C(=O)N2CCN(C)CC2)=C[C@@H](c2csc3ccccc23)[C@@H]1CCCO | 2 | 18* | -2 | -1 | -8 | 1 | -4 | -6
C=CCn1c(C)cc(C(=O)CN2NS(=O)(=O)c3ccccc3C2=O)c1C | 2 | 35* | -12 | · | 0 | · | 36* | 12*
CC1=C(c2ccccc2)SC2=NCCN21 | 0 | -1 | 0 | -15 | · | -3 | · | ·
Cc1onc(-c2ccccc2)c1C(=O)N1CCCSC1=Nc1ccccc1 | -4 | 1 | -19 | 4 | 9 | 3 | · | ·
N=C1/C(=C/c2cccs2)C(=O)N=C2SN=C(SCc3ccccc3)N12 | 18 | -3 | -7 | -4 | 1 | 10 | · | ·
COC(=O)c1sc(NC(=O)c2oc3ccccc3c2C)nc1C | 0 | 55* | -10 | 9 | -1 | 10 | 35* | -24
Cc1ccc(-c2csc3nc(C)n(N)c(=O)c23)cc1 | 1 | -5 | 3 | 4 | -2 | 2 | · | ·
Cc1[nH]c2ccccc2c1C(c1ccccn1)N1CCC(C)CC1 (stereo unspecified) | 9 | 46* | -1 | -1 | -4 | -6 | 1 | -6
Cc1ccc2nc(Cl)c(/C=N/Nc3ccc(C(=O)O)cc3)cc2c1 | 21 | 29* | -26 | 17 | -3 | 17 | 18* | -10
Cc1ccc(C)c(N2CN(Cc3ccco3)CNC2=S)c1 | -11 | -5 | -5 | -8 | 2 | -1 | · | ·
COc1ccc(N(CC(O)CN2CCCCC2)S(=O)(=O)c2ccc(C)cc2)cc1 (stereo unspecified) | -18 | -1 | 11 | 25 | -3 | 4 | · | ·
Cc1cc2ccccc2n1CCNC(=O)c1ccc(Br)o1 | 12 | 17* | -13 | 2 | -19 | -3 | 1 | -7
Cc1nc(NC(=O)c2ccccc2)sc1-c1csc(Nc2ccc(Cl)cc2Cl)n1 | -18 | 45* | 2 | 3 | 9 | -12 | 35* | -13
CCOC(=O)C1=C(C)OC(N)=C(C#N)C1c1ccsc1 (stereo unspecified) | 4 | 0 | -4 | 9 | 0 | 3 | · | ·
CCOc1ccc2c(c1)C(C)=CC(C)(C)N2S(=O)(=O)c1ccc(C)cc1 | -12 | 30* | -18 | -23 | · | -14 | 12 | 4
SMILES | NS3 helicase inh | HSP90 inh | FID counter | HSF-1 act | HCV core dimer | HSF1 inh | HSP90 confirm | FLuc counter
COc1ccccc1N(Cc1ccccc1)S(=O)(=O)c1cccc(C(=O)Nc2cc(C)ccn2)c1 | -57 | 38* | -18 | 6 | 15 | -1 | 58* | 41*
CC(=O)Nc1ccc(Nc2nc(-c3sc(C)nc3C)cs2)cc1 | -2 | -2 | -19 | -7 | -24 | -2 | · | ·
COc1ccccc1OCC(=O)Nc1ccc(Cl)cc1 | -3 | -1 | -9 | 10 | -1 | 18 | · | ·
O=C(O)CCNC(=O)/C(=C/c1ccco1)NC(=O)c1ccco1 | 6 | 30* | -1 | 2 | -9 | -6 | 2 | -2
Cc1c(N(C(=O)c2ccccn2)C2(C(=O)NC3CCCCC3)CCCCC2)c(=O)n(-c2ccccc2)n1C | 3 | -1 | -34 | -2 | -2 | -13 | · | ·
O=C(Nc1ccc2ccccc2c1)c1ccccc1O | -12 | 39* | 0 | 34 | -1 | 25 | 54* | 46*
CCOC(=O)N1CCC(NCCNC(=O)c2cccs2)CC1 | -1 | 2 | 7 | 0 | -8 | -5 | · | ·
COc1cccc2cc(-c3csc(NC(=O)CCC(=O)NCCCN4CCC(C)CC4)n3)c(=O)oc12 | -8 | 27* | -7 | 41 | -2 | 28 | 2 | -15
CC(C)N1CCC(N2CCN(Cc3ccc(-c4ccc(Cl)cc4)o3)CC2CCO)CC1 (stereo unspecified) | 12 | 4 | 13 | 0 | 0 | -10 | · | ·
C=CCN1C(=O)/C(=C\c2ccc(Cl)cc2)N=C1SCC(=O)NCCC | 7 | -1 | 0 | 5 | -1 | 1 | · | ·
CC(=O)N(/N=C1\Sc2ccccc2C1=O)c1ccc(C)cc1C | -4 | 41* | 0 | -89 | -13 | -86* | 79* | 58*
COCc1cc(CN2CCCC(C(=O)Nc3cccc(-n4cnnn4)c3)C2)ccc1OC (stereo unspecified) | 2 | -1 | 13 | -4 | -4 | -2 | · | ·
Cc1cccc(Nc2nc(-c3ccc4c(c3)OCCO4)cs2)c1 | 13 | 47* | -1 | -58 | -2 | -54* | -2 | -27
CC(C)CC1C(C#N)=C(N)Oc2n[nH]c(-c3cccs3)c21 (stereo unspecified) | -2 | 18* | -7 | -3 | -3 | 6 | -7 | 1
O=C(O)c1ccc(CSc2nc3ccc(NC(=O)c4ccccc4C(=O)O)cc3s2)cc1 | 24 | -1 | -31 | -11 | 2 | -5 | · | ·
CN(C)c1ccc(/C=N/N(CCO)C2=NS(=O)(=O)c3ccccc32)cc1 | -12 | -4 | -25 | -8 | -17 | 3 | · | ·
Cc1ccc(N(CC(=O)NCc2ccccc2)C(=O)CCC(=O)Nc2ccccn2)cc1C | -8 | 0 | -45 | 5 | 1 | -2 | · | ·
